Screen size: about 2,500 compounds; about 460 (18%) were called active. These entries were drawn from the full list. Values without a mark were called inactive.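 Rule for the calls: active = mean activation above a cutoff of low control average plus 3 SD from the earlier screen (cut at about 12% in these data); inactive = the rest.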
Experiment: compound fluorescence interference without thin filaments, confirmation, artefact control for cardiac RTF calcium sensitizer project, biochemical (AID 504382)
Conditions: IANBD fluorescence interference counterscreen, buffer, EC20 Ca2+; at 7.2 µM; active compounds read high; scaled: EC20 calcium 0, EC100 calcium 100
In short: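 Medium: MOPS/KCl/MgCl2/EGTA/NTA/DTT buffer, pH 7.2 | Reagent: EC20 calcium, 0.472 mM | Compound dosing: 7.2 µM single dose | Times: 15 min compound exposure at 25 °C | Signal: Fluorescence, 480/540 nm | Measure: Interference relative to controls | Repeats: Triplicate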

| SMILES | fluorescence artifact activation |
| --- | --- |
| Cc1cccc(/C=C2/SC(=O)N(Cc3ccccc3)C2=O)n1 | 15.4% (active) |
| O=C(O)c1cc(-c2ccc(/C=C3/SC(=S)N(Cc4ccccc4)C3=O)o2)ccc1Cl | 0.02% |
| COc1ccc(C2C(C(=O)c3ccccc3)N3c4ccccc4C=CC3C2[N+](=O)[O-])cc1 (centres undefined) | 10.3% |
| COc1ccc(C2CC(c3ccncc3)=NN2c2ccc(S(N)(=O)=O)cc2)cc1 (centres undefined) | 1.86% |
| COc1ccc(-n2c(O)c(/C=N/NS(=O)(=O)c3ccc(C)c([N+](=O)[O-])c3)c3ccccc3c2=O)cc1OC | -0.02% |
| COc1ccccc1Nc1nc(N2CCOCC2)nc(N2CCOCC2)n1 | 0% |
| C=CCNC(=O)NC(=O)COC(=O)CC(NC(N)=O)c1ccc(Cl)cc1 (centres undefined) | 50.5% (active) |
| O=C(Nc1nc(-c2nc3ccccc3s2)cs1)C1COc2ccccc2O1 (centres undefined) | 11.1% |
| Cc1nc([N+](=O)[O-])c(Sc2nc3ccccc3n2C)n1Cc1ccccc1 | 17.2% (active) |
| Cc1ccc(C2C(C#N)=C(N)SC(N)=C2C#N)cc1 | 0.33% |
| CSC(=NCc1ccco1)NC#N | 0.12% |
| Cn1nc(NC(=O)C2CCC2C(=O)O)c2c(F)cccc21 (centres undefined) | 7.56% |
| COc1ccc(/C=N/NC(=O)c2cc(OC)c(OC)c(OC)c2)cc1CN1CCc2cc(OC)c(OC)cc2C1C (centres undefined) | 7.53% |
| O=C(OCCN1CCCCC1)c1ccccc1Br | -0.03% |
| S=c1[nH]nc(-c2ccc(Cl)cc2)n1-c1ccc2c(c1)OCCO2 | 31.8% (active) |
| Cc1cc(C=C2C(=O)c3ccccc3C2=O)c(C)n1-c1ccc(Cl)cc1 | -0.07% |
| O=C(Cn1c(=O)c(=O)n(Cc2ccccc2)c2ccc(Cl)cc21)Nc1ccc(F)cc1F | 0.95% |
| O=C(COC(=O)/C=C/c1ccccc1[N+](=O)[O-])NNC(=O)c1ccc(F)cc1 | 0.09% |
| CCCNC(=O)Cn1c(=O)/c(=C\c2ccc(-c3ccc([N+](=O)[O-])cc3)o2)s/c1=C\C(=O)C(C)(C)C | 8.2% |
| COc1ccc(Nc2cccc3ccccc23)cc1 | 53.2% (active) |

| SMILES | fluorescence artifact activation |
| --- | --- |
| Cc1ccc(NS(=O)(=O)c2ccc(C(=O)N3CCN(c4ncccn4)CC3)cc2)cc1 | 0.15% |
| CCC1SC(=Nc2cccc(C)c2)NC1=O (centres undefined) | 50% (active) |
| C=CCN1C=CC(=C/C=C(/C#N)C(=O)OCC)C=C1 | -0.04% |
| CC(C)(C)NC(=O)NC(=O)Cn1ccsc1=N | 40% (active) |
| N#C/C(=C(/O)COC(=O)COc1ccc(Cl)cc1)c1nc2ccccc2[nH]1 | 0% |
| S=C(NCCCN1CCOCC1)Nc1ccc(-c2nc3ccccc3[nH]2)cc1 | 0.17% |
| O=c1oc2c(CN3CCCCC3)c(O)ccc2cc1-c1nc2ccccc2[nH]1 | 60.5% (active) |
| CN1CCN(c2nc3c(c(=O)n(C)c(=O)n3C)n2Cc2ccccc2F)CC1 | 0.14% |
| CC1C/C(=C/c2cccn2C)C(=O)/C(=C/c2cccn2C)C1 (centres undefined) | 0.08% |
| Cc1ccnc(NC(=O)c2ccc(Br)s2)c1 | 0.08% |
| CCOC(=O)/C(C#N)=C\C=C1C=CN(C)C=C1 | 0.04% |
| COc1ccc2noc3c2c1C(=O)c1ccccc1-3 | 0.01% |
| O=c1cc(CN2CCCc3ccccc32)nc2sccn12 | 0.01% |
| N#Cc1ccccc1NC(=O)CNc1ccc(Cl)c(C(F)(F)F)c1 | 1.46% |
| CCN1C(=O)c2cccc3c(NC(=O)c4ccc5c(c4)OCCO5)ccc1c23 | 36.4% (active) |
| C=C1CCN(C(CC(C)C)C(=O)OC)S(=O)(=O)c2ccccc21 (centres undefined) | 0.08% |
| Nc1c(C(=O)C2CC2)sc2nc(-c3cccs3)cc(C(F)(F)F)c12 | 3.83% |
| O=c1c2ccccc2cnn1Cc1n[nH]c(=S)n1-c1ccccc1Cl | 2.78% |
| COC(=O)CCc1c(C)c(C(=O)c2cc(F)c(F)c(F)c2F)c2ccccn12 | -0.04% |
| Cc1ccc(C)c(C2=NNC(=O)CC2)c1 | 0.16% |

| SMILES | fluorescence artifact activation |
| --- | --- |
| Brc1ccc(-c2noc(-c3ccccn3)n2)o1 | 0.61% |
| COc1ccccc1NS(=O)(=O)c1cc(NC(=O)CCNC(C)=O)ccc1N1CCCCC1 | 0.74% |
| OC(CNCC1CCCO1)Cn1c2ccc(Br)cc2c2cc(Br)ccc21 (centres undefined) | 12.3% (active) |
| CCN(CC)C(=S)SCC(=O)c1c(C)[nH]c2ccccc12 | 7.38% |
| CC1(C)c2[nH]c3ccccc3c2C[C@H]2C(=O)N(Cc3ccc(F)cc3)C(=O)N21 | 0% |
| COc1ccccc1-c1nnc(SCc2nc3ccccc3s2)n1C | 7.19% |
| CC(=O)c1nnn(-c2nc(N3CCCC3)nc(N(c3ccccc3)c3ccccc3)n2)c1C | 0.23% |
| COC1=C/C(=C/c2c(N)n3c(nc2=O)sc2cc(S(C)(=O)=O)ccc23)C=CC1=O | 0.11% |
| O=C1N(c2ccc(Cl)cc2)C(c2ccccc2)N2CCCN12 (centres undefined) | -0.06% |
| COc1ccc(Nc2cc(C)nc3ccc(OC)cc23)cc1 | 0.01% |
| Brc1ccc(C2=CC(c3cccs3)n3ncnc3N2)cc1 (centres undefined) | 0.13% |
| CN(C)NC(=S)Nc1ccc(S(=O)(=O)N2CCCCC2)cc1 | 2.09% |
| O=C(CN1CCN(c2ccccc2)CC1)Nc1cccc(C(F)(F)F)c1 | 0.02% |
| Cc1ccc(-c2nc(N)n(C(=O)c3cccnc3)n2)cc1 | 57.1% (active) |
| CCC(C)(C)n1nnnc1C(c1ccc(C)cc1)N1CCN(C(=O)c2ccco2)CC1 (centres undefined) | 0.17% |
| Cc1ccc(N=C2NC(=O)/C(=C/c3cccnc3)S2)cc1C | 0.55% |
| O=C(NC1CCCCC1)c1cc2nc3c(c(C(F)(F)F)n2n1)CCCC3 | 7.01% |
| C/C(=N/NS(=O)(=O)c1ccccc1)c1ccc(NC(=O)C2CC2)cc1 | 6.01% |
| CCC/C(C#Cc1ccc(N(C)C)cc1)=C1/c2ccccc2C(=O)N1c1ccccc1 | 17.9% (active) |

Reference: PubChem BioAssay AID504382 (The Scripps Research Institute Molecular Screening Center, 2011)
